Data taken from ChEMBL document CHEMBL1124456, “Synthesis and structure-activity relationship of substituted tetrahydro- and hexahydro-1,2-benzisothiazol-3-one 1,1-dioxides and thiadiazinones: potential anxiolytic agents” (J Med Chem, 1989).

Assays:
Rattus norvegicus [1] = organism: Rattus norvegicus; assay: Anti-psychotic activity from the ability to block discrete trial conditioned avoidance response (CAR) of rats.; assay type: functional
Outline: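 Discrete-trial conditioned avoidance in male CD rats kept at about 400–450 g body weight. Dosing was ip or po, 30 min before testing, with at least five rats per dose (20 or 40 mg/kg, or a dose range). Computer recorded intertrial, avoidance and escape responses and no-response trials. Avoidance-block trials were taken as % of total trials, with control avoidance set at 100%. AB50 came from a least-squares dose-effect regression line.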

[2] = molecular target: T1, 5-hydroxytryptamine receptor 1A (Rattus norvegicus) (UniProt P19327); assay: In vitro ability to inhibit [3H]-8-OH-DPAT binding to 5-hydroxytryptamine 1A receptor of rat hippocampus at 1 uM; assay type: tissue-based
T1 sequence (whole entry): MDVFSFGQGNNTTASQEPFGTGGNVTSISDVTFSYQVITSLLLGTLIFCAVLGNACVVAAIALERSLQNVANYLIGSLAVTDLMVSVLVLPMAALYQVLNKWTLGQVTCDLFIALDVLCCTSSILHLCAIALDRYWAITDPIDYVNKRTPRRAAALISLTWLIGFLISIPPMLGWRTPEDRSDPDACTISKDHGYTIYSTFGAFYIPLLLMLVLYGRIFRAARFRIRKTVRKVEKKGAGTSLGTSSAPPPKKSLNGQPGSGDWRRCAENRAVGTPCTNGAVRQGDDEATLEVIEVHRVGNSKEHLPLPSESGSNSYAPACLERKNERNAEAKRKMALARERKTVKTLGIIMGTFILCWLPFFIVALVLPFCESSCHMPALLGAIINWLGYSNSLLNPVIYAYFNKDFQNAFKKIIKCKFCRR

[3] = molecular target: D(2) dopamine receptor (Rattus norvegicus) (UniProt P61169); assay: Inhibition of [3H]spiperone binding to Dopamine receptor D2 of rat limbic structures; assay type: tissue-based; design: concentration or dose not given beside the values; conditions: Limbic system, concentration not given here
[4] = molecular target: T1, 5-hydroxytryptamine receptor 1A (Rattus norvegicus); assay: In vitro ability to inhibit [3H]8-OH-DPAT binding to 5-hydroxytryptamine 1A receptor of rat hippocampus at 1 uM; assay type: tissue-based
[5] = molecular target: D(2) dopamine receptor (Rattus norvegicus) (UniProt P61169); assay: Inhibition of [3H]-spiperone binding to dopamine receptor D2 of rat limbic structures at 1 uM.; conditions: Limbic system
Rattus norvegicus [6] = assay: Compound was tested for antagonism of apomorphine-induced climbing behavior, after intraperitoneal dosing.; assay type: functional; conditions: ip
Rattus norvegicus [7] = assay: Compound was tested for antagonism of apomorphine-induced stereotyped behavior, after intraperitoneal dosing.; assay type: functional; conditions: ip
Outline: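 High-dose apomorphine-induced stereotyped behavior procedure. Test agents were given ip at doses up to 60 mg/kg.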

Chain of D(2) dopamine receptor (Rattus norvegicus) (P61169 whole entry): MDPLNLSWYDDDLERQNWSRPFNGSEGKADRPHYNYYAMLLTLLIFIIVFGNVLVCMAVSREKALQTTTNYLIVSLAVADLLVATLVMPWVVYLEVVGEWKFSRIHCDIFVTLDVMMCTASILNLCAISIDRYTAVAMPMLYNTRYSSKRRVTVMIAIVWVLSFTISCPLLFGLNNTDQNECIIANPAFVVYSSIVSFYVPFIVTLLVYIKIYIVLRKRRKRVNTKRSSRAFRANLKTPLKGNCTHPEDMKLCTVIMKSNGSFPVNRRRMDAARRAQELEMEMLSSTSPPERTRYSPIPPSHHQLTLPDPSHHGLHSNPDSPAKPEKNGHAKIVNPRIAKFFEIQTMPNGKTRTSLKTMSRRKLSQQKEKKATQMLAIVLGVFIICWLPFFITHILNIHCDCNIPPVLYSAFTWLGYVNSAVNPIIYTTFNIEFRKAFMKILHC

Row | inhibition [3] | Structure (SMILES) | AB50 (Rattus norvegicus [1]) | other results
1 | 0% | Cl.O=C1C2C3CCC(CC3)C2S(=O)(=O)N1CCCCC1CCN(c2cncc(Cl)n2)CC1 (stereo unspecified) | >40 mg/kg | inhibition [2]: 7%
2 | – | Cl.Cl.O=C1C2C3C=CC(C4CC34)C2S(=O)(=O)N1CCCCN1CCN(c2ncccn2)CC1 (stereo unspecified) | 40 mg/kg | –
3 | – | Cl.Cl.O=c1c2ccccc2[s+]([O-])n1CCCCN1CCN(c2ncccn2)CC1 (stereo unspecified) | 40 mg/kg | inhibition [4]: 43%; inhibition [5]: 3%
4 | – | Cl.Cl.O=C1C2C3CCC(O3)C2S(=O)(=O)N1CCCCN1CCN(c2ncccn2)CC1 (stereo unspecified) | >40 mg/kg | inhibition [5]: 0%; ED50 (Rattus norvegicus [6]): 16 mg/kg; ED50 (Rattus norvegicus [7]): 34 mg/kg
5 | 8% | Cl.Cl.O=C1c2ccccc2S(=O)(=O)N1CCCCN1CC2CN(Cc3ccccc3)CC2C1 (stereo unspecified) | >40 mg/kg | –
6 | 0% | Cl.O=c1c2ccccc2[s+]([O-])n1CCCCN1CCN(c2cncc(Cl)n2)CC1 (stereo unspecified) | 40 mg/kg | inhibition [2]: 44%
7 | – | Cl.O=C1[C@H]2C3CCC(O3)[C@H]2S(=O)(=O)N1CCCCc1ccncc1 (stereo partly specified) | 40 mg/kg | inhibition [4]: 0%; inhibition [5]: 3%
8 | 1% | Cl.Cl.Cl.O=C1C2C3C=CC(C3)C2S(=O)(=O)N1CCCCN1CCN(c2cncc(Cl)n2)CC1 (stereo unspecified) | 40 mg/kg | –
9 | 1% | Cl.O=C1C2C3C=CC(C3)C2S(=O)(=O)N1CCCCc1ccncc1 (stereo unspecified) | 40 mg/kg | –
10 | 0% | Cl.O=C1C2C3C=CC(CC3)C2S(=O)(=O)N1CCCCc1ccncc1 (stereo unspecified) | >40 mg/kg | inhibition [4]: 35%
11 | 6% | Cl.O=C1c2ccccc2S(=O)(=O)N1CCCCN1CCN(c2cncc(Cl)n2)CC1 | 40 mg/kg | –
12 | 4% | CC1CC(=O)N(CCCCN2CCN(c3cncc(Cl)n3)CC2)S(=O)(=O)N1.Cl.Cl.Cl (stereo unspecified) | 32 mg/kg | inhibition [2]: 61%
13 | – | CC1CC(=O)N(CCCCN2CCN(c3ncccn3)CC2)S(=O)(=O)N1.Cl (stereo unspecified) | 40 mg/kg | –
14 | 21% | CC1=C(C)CC2C(C1)C(=O)N(CCCCN1CCN(c3ncccn3)CC1)S2(=O)=O.Cl.Cl (stereo unspecified) | 40 mg/kg | –
15 | – | Cl.Cl.O=C1c2cscc2S(=O)(=O)N1CCCCN1CCN(c2ncccn2)CC1 | >20 mg/kg | –
16 | 10% | Cl.O=C1[C@@H]2C3CCC(O3)[C@@H]2S(=O)(=O)N1CCCCN1CCN(c2cncc(Cl)n2)CC1 (stereo partly specified) | 40 mg/kg | inhibition [2]: 54%
17 | – | Cl.Cl.O=C1N(CCCCN2CCN(c3ncccn3)CC2)S(=O)(=O)NC12CCCCC2 | 40 mg/kg | –
18 | 3% | Cl.Cl.Cl.O=C1C2C3C=CC(C3)C2S(=O)(=O)N1CCCCN1CCN(c2ccc(Cl)nn2)CC1 (stereo unspecified) | >40 mg/kg | –
19 | – | Cl.O=C1c2ccccc2S(=O)(=O)N1CCCCN1CCN(c2nccnc2Cl)CC1 | 40 mg/kg | –
20 | – | Cl.Cl.Cl.O=C1c2cscc2S(=O)(=O)N1CCCCN1CCN(c2ccc(Cl)nn2)CC1 | >40 mg/kg | –
21 | 0% | Cl.O=C1c2ccccc2S(=O)(=O)N1CCCCN1CCn2cccc2C1 | >40 mg/kg | –
22 | – | Cl.O=C1c2cscc2S(=O)(=O)N1CCCCN1CCN(c2nccnc2Cl)CC1 | >40 mg/kg | –
23 | – | CC1=C(C)CC2C(C1)C(=O)N(CCCCc1ccncc1)S2(=O)=O.Cl (stereo unspecified) | >40 mg/kg | inhibition [4]: 8%; inhibition [5]: 56%
24 | – | Cl.O=C1c2cscc2S(=O)(=O)N1CCCCN1CCN(c2cncc(Cl)n2)CC1 | >40 mg/kg | –
25 | – | Cl.Cl.O=C1C2C3C=CC(CC3)C2S(=O)(=O)N1CCCCN1CCN(c2ncccn2)CC1 (stereo unspecified) | 40 mg/kg | –
